This is an account of results in ChEMBL document CHEMBL1782048, “Novel 1-(2-aminopyrazin-3-yl)methyl-2-thioureas as potent inhibitors of mitogen-activated protein kinase-activated protein kinase 2 (MK-2)” (Bioorg Med Chem Lett, 2009).

The term IC50 denotes the concentration needed to halve the response being measured. A higher IC50 goes with lower potency. The term inhibition in vivo denotes how much of the control response was suppressed. The inhibition is the relative decrease from the control value, in per cent. Low readings indicate a response near the control, high ones a response far below the control. By half-life is commonly meant the time in which the quantity being followed falls by half. A high value points to slow loss. What is called clearance is the rate of elimination divided by the concentration. High values mean efficient removal, low ones inefficient removal. One may read the bioavailability as the share of a dose that reaches the circulation, judged against a reference dose that is usually intravenous. A low value points to poor availability.

For series [1], the target named is MAP kinase-activated protein kinase 2 (Homo sapiens, UniProt P49137). Nature of the series: Inhibition of MK2 using biotin-LCAYSRALSRQLSSGVSEIRH substrate.
In a further series the test system is THP-1. Nature of the series: Inhibition of LPS-induced TNFalpha production in human THP1 cells after 4 hrs by ELISA. Conditions: THP-1, 4 h. A general note: In an ELISA, binding on a coated surface is turned into a signal by an enzyme label.
The subject of a further series is Mus musculus. Nature of the series: Antiinflammatory activity in BALB/c mouse assessed as inhibition of LPS-stimulated TNFalpha production at 10 mg/kg, iv after 1.5 hrs. In kind it is functional. The procedure, abridged: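 Female Balb/c mice, 12 weeks old, dosed iv at 10 mg/kg in DMSO/Cremophor/saline (or vehicle alone) just before injection of 10 µg/mouse LPS (E. coli serotype 0111:B4) plus 800 mg/kg D-galactosamine in saline. Animals euthanized 90 min later; plasma TNF measured by ELISA.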

The species named for a further series is Rattus norvegicus. Nature of the series: Normalized AUC in rat. In kind it is ADME, organism-based. To be noted: in vivo.
Series [2] has as its target T1, MAP kinase-activated protein kinase 5 (Homo sapiens) (UniProt Q8IW41).
T1 sequence (whole entry): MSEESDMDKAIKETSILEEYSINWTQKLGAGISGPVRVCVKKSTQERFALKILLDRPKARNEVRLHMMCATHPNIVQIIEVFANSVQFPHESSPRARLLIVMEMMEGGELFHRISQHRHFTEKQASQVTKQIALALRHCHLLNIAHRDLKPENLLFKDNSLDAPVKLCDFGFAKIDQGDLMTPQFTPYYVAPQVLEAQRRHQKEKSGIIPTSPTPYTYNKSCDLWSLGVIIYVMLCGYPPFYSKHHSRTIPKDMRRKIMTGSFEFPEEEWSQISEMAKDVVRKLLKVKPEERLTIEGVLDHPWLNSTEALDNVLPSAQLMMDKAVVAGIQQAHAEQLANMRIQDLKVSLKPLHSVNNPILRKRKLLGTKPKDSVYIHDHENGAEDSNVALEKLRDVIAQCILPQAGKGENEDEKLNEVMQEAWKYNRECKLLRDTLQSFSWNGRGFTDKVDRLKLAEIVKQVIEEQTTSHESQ
Nature of the series: Inhibition of MK5 at 1 uM.

Series [3] can be described thus: Half life in rat. Conditions: in vivo. In kind it is ADME, organism-based.
Series [4] in a line: Clearance in rat. In kind it is ADME, organism-based. To be noted: in vivo.
The nature of series [5]: Oral bioavailability AUC in rat. Conditions: in vivo. In kind it is ADME, organism-based.
Series [6] in a line: Inhibition of AMPK at 10 uM.
Series [7] addresses Ribosomal protein S6 kinase alpha-5 (Homo sapiens) (UniProt O75582). Nature of the series: Inhibition of RPS6KA5 at 10 uM.
The target in series [8] is Ribosomal protein S6 kinase alpha-1 (Homo sapiens) (UniProt Q15418). Nature of the series: Inhibition of RPS6KA1 at 10 uM.

Some results are limits rather than exact numbers.

Sequence of MAP kinase-activated protein kinase 2 (P49137 whole entry): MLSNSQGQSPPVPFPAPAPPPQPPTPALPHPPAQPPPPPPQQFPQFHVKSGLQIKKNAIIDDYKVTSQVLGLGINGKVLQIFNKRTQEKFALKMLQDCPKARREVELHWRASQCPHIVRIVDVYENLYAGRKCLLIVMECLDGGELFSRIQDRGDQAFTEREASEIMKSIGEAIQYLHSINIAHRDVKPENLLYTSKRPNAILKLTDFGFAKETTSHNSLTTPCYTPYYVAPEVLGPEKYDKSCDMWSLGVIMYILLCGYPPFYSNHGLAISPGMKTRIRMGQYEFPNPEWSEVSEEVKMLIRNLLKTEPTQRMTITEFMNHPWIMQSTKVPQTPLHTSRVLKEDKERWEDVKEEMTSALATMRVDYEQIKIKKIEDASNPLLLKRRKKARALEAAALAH
Sequence of Ribosomal protein S6 kinase alpha-1 (Homo sapiens) (Q15418 whole entry): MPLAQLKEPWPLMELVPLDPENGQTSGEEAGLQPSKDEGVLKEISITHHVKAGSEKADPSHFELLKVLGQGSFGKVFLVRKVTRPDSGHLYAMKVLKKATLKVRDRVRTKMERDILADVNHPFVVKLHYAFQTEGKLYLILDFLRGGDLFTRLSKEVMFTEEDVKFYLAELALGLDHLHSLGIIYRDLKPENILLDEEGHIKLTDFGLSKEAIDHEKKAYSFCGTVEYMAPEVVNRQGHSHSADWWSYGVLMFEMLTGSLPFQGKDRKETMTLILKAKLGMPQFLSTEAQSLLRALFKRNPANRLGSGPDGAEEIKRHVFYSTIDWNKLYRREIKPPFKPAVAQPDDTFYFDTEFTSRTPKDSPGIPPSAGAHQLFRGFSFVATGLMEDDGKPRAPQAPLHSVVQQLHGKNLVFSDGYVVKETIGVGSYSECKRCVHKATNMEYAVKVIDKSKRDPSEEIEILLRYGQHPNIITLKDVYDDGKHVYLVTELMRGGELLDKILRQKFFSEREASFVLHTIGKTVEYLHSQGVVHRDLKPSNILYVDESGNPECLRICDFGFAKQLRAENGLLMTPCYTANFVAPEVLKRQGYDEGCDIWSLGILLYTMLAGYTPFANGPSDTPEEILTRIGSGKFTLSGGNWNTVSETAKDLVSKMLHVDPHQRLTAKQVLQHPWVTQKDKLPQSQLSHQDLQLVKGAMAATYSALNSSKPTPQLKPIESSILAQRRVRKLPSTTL
Sequence of Ribosomal protein S6 kinase alpha-5 (Homo sapiens) (O75582 whole entry, looked up): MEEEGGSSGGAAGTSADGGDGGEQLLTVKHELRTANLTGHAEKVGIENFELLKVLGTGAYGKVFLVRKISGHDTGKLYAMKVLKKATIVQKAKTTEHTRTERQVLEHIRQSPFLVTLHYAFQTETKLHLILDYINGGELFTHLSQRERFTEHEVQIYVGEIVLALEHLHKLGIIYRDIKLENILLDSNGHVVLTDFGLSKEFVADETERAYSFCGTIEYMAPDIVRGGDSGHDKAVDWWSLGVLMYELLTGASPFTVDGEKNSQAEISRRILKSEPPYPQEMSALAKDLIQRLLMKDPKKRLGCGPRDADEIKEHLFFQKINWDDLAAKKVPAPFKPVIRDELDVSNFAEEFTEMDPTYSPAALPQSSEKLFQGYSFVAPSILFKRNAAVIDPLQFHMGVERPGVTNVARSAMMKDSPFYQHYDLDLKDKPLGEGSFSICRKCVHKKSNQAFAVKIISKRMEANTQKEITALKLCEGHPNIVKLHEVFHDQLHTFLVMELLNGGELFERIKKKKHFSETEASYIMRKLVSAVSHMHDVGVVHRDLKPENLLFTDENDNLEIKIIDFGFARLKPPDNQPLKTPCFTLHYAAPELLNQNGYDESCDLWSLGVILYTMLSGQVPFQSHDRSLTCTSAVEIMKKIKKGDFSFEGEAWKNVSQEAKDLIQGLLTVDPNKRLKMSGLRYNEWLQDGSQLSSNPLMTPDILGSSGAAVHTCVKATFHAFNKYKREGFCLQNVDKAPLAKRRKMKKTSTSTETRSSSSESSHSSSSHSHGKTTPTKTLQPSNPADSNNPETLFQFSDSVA

For the molecule `Nc1ncc(Cl)nc1CNC(=S)Nc1ccccc1F`, the IC50 in series [1] was found to be 2 µM.
Molecule `CN(C)c1nc(N)c(CNC(=S)Nc2ccccc2)nc1Cl` came in with an IC50 in series [1] greater than 50 µM.
On to `CC(C)(C)NC(=O)Nc1ccc(NC(=S)NCc2nc(C3CC3)cnc2N)cc1`, for which, in the series on THP-1, the IC50 was found to be 1400 nM.
`Nc1ncc(Cl)nc1CNC(=S)Nc1cccc2ccccc12` yielded an IC50 in series [1] of 3.2 µM.
In series [1], `CCOc1nc(N)c(CNC(=S)Nc2ccccc2)nc1Cl` gave an IC50 greater than 50 µM.
Still for that read-out and setting: for `Nc1ncc(Cl)nc1CNC(=S)NC(=O)c1ccccc1` the value was 91 µM; for `CCN(CC)CCCNC(=S)NCc1nc(Cl)cnc1N`, greater than 50 µM.
Turning to `Nc1ncc(Cl)nc1CNC(=S)NC1CCCC1`, inhibition in series [1] was half-maximal at 53 µM (IC50).
In turn, `Cc1cnc(N)c(CNC(=S)Nc2ccc3c(c2)CC(=O)N3)n1` displayed an IC50 in [1] of 27 µM.
Consider `Nc1ncc(Cl)nc1CNC(=S)NCc1ccccc1`, for which the IC50 in series [1] is 36 µM.
On the same count and under the same terms, the figure for `Nc1ncc(Cl)nc1CNC(=S)Nc1ccc(Cl)cc1Cl` is 4.3 µM.
Turning to `Nc1ccc(NC(=S)NCc2nc(Cl)cnc2N)cc1`, in [1], inhibition was half-maximal at 2 µM (IC50).
Still for that read-out and setting: for `Nc1ncc(Cl)nc1CNC(=S)NC1CCCCCC1` the value was 35 µM.
`CC(C)(C)OC(=O)Nc1ccc(NC(=S)NCc2nc(C3CC3)cnc2N)cc1`: 3200 nM corresponded to half-maximal inhibition in the series on THP-1 (IC50).
In turn, `Cc1cnc(N)c(CNC(=S)Nc2ccc3oc(=O)[nH]c3c2)n1` had an IC50 in series [1] of 14 µM.
For the molecule `CCCc1cnc(N)c(CNC(=S)Nc2ccc3[nH]c(=O)oc3c2)n1`, the inhibition in vivo at 10 mg/kg in the series with Mus musculus worked out at 70%. Moreover, half-maximal inhibition in the series with THP-1 (IC50) was put at 750 nM. The molecule also displayed an AUC/dose in the series listed under Rattus norvegicus of 0.3 µM·kg·h/mg. This molecule also showed an inhibition in [2] greater than 70%. The molecule further gave a half-life in series [3] of 18 min. For the same molecule, the clearance in series [4] was found to be 12.9 mL/min/kg. The molecule further displayed a bioavailability in series [5] of 8%.
With `Cc1cnc(N)c(CNC(=S)Nc2ccc3c(c2)[nH]c(=O)n3C)n1`, the IC50 in [1] is greater than 20 µM.
With `Nc1ncc(C2CC2)nc1CNC(=S)Nc1ccc2[nH]c(=O)oc2c1`, the inhibition in vivo at 10 mg/kg with Mus musculus came to 75%. The values for the IC50 (with THP-1; in series [1]) were 1700 nM and 0.015 µM, respectively.
For `CCCc1cnc(N)c(CNC(=S)Nc2ccc(NC(=O)OC(C)(C)C)cc2)n1`, the inhibition in [6], in series [7] and in series [8] was greater than 70% in each case. Further, the inhibition in vivo at 10 mg/kg in the series on Mus musculus worked out at 62%. Besides, the results for the IC50 (in the series with THP-1; in series [1]) were 3000 nM and 0.045 µM, respectively. This molecule also came in with an AUC/dose in the series filed under Rattus norvegicus of 3.3 µM·kg·h/mg. In addition, the half-life in series [3] was 48 min. The clearance in series [4] turned out to be 2.5 mL/min/kg. In series [5], this molecule returned a bioavailability of 19%.
Regarding `Nc1ncc(Cl)nc1CNC(=S)Nc1ccc(Br)cc1`, the IC50 in series [1] amounted to 3.1 µM.
On the same count and under the same terms, the figure for `CSc1nc(N)c(CNC(=S)Nc2ccccc2)nc1Cl` is greater than 50 µM.
Take `CCCCc1cnc(N)c(CNC(=S)Nc2ccc3[nH]c(=O)oc3c2)n1`: in the series with THP-1, half-maximal inhibition (IC50) required 3800 nM.
In series [1], `Cc1cccc(NC(=S)NCc2nc(Cl)cnc2N)c1` displayed an IC50 of 9.3 µM.
Take `Nc1ncc(Cl)nc1CNC(=S)Nc1ccc(-n2cnnn2)cc1`: in series [1], the IC50 is greater than 40 µM.
`CCc1cnc(N)c(CNC(=S)Nc2ccc(NC(=O)OC(C)(C)C)cc2)n1` had a concentration for half-maximal inhibition (IC50) in the series on THP-1 of 4000 nM.
In [1], `CC(C)(C)NC(=S)NCc1nc(Cl)cnc1N` yielded a half-inhibitory concentration (IC50) of 2.5 µM.
The same measure, in the same setting: for `Nc1ncc(Cl)nc1CNC(=S)NC1CC1` the value was 12 µM; for `Cc1cnc(N)c(CNC(=S)Nc2ccc3[nH]c(=O)sc3c2)n1`, 15 µM.
The molecule `Nc1ncc(Cl)nc1CNC(=S)Nc1cccc(Cl)c1` came in with an IC50 in series [1] of 11.3 µM.
Still for that read-out and setting: the figure for `CC(C)NC(=S)NCc1nc(Cl)cnc1N` is 13 µM; for `Nc1ncc(Cl)nc1CNC(=S)Nc1ccccc1Cl` it is 1.1 µM; for `Cc1cnc(N)c(CNC(=S)Nc2ccc(NC(=O)Oc3ccccc3)cc2)n1` it is 0.73 µM.
Molecule `Cc1cnc(N)c(CNC(=S)Nc2ccc(NC(=O)Cc3ccccc3)cc2)n1` came in with a half-maximal inhibitory concentration (IC50) in series [1] of 3.8 µM.
In turn, `Nc1ncc(Cl)nc1CNC(=S)Nc1cc(Cl)cc(Cl)c1` came in with an IC50 in series [1] of 27 µM.
For the molecule `Cc1cnc(N)c(CNC(=S)Nc2ccc3[nH]c(=O)[nH]c3c2)n1`, in [1], the IC50 amounted to 15 µM.
On the same count and under the same terms, the figure for `Cc1ccccc1NC(=S)NCc1nc(Cl)cnc1N` is 3.6 µM; for `Cc1ccc(NC(=S)NCc2nc(Cl)cnc2N)cc1` it is 2.7 µM.
For the molecule `Nc1ncc(C(F)(F)F)nc1CNC(=S)Nc1ccccc1`, in [1], the IC50 is greater than 50 µM.
The same measure, in the same setting: for `Nc1ncc(Cl)nc1CNC(=S)Nc1ccccc1-c1ccccc1` the value was greater than 20 µM.
The same measure, in the same setting: for `Nc1ncc(Cl)nc1CNC(=S)Nc1ccc(Cl)cc1` the value was 3.7 µM.
Regarding `Nc1ncc(Cl)nc1CNC(=S)Nc1ccc(Cl)c(Cl)c1`, half-maximal inhibition in series [1] (IC50) was put at 40 µM.
On the same count and under the same terms, for `Nc1ncc(Cl)nc1CNC(=S)NCCc1ccccc1` the value was greater than 50 µM.
Still for that read-out and setting: the figure for `Cc1cnc(N)c(CNC(=S)Nc2ccc(NC(=O)c3ccccc3)cc2)n1` is 0.58 µM.
